Results on one compound are retold here after ChEMBL document CHEMBL3779801, “Discovery of the Selective CYP17A1 Lyase Inhibitor BMS-351 for the Treatment of Prostate Cancer” (ACS Med Chem Lett, 2016).

For data set [1], the system named is Cynomolgus monkey. Put plainly: Effect on progesterone level in one day castrated cynomolgus monkey assessed as baseline level at 1.5 mg/kg, po bid for 24 hrs by radiometric immunoassay. It is filed as ADME, organism-based, Macaca fascicularis. Conditions: in vivo.
The subject of data set [2] is Cynomolgus monkey. Put plainly: Ratio of Cmax to Cmean in cynomolgus monkey plasma at 4 mg/kg, po after 0.25 to 45 hrs by LC-MS/MS analysis. In kind it is ADME, organism-based, Macaca fascicularis. The conditions noted are these: in vivo.
A further data set has as its target T1, Cytochrome P450 1A2 (Homo sapiens, UniProt P05177).
T1 sequence (P05177 whole entry): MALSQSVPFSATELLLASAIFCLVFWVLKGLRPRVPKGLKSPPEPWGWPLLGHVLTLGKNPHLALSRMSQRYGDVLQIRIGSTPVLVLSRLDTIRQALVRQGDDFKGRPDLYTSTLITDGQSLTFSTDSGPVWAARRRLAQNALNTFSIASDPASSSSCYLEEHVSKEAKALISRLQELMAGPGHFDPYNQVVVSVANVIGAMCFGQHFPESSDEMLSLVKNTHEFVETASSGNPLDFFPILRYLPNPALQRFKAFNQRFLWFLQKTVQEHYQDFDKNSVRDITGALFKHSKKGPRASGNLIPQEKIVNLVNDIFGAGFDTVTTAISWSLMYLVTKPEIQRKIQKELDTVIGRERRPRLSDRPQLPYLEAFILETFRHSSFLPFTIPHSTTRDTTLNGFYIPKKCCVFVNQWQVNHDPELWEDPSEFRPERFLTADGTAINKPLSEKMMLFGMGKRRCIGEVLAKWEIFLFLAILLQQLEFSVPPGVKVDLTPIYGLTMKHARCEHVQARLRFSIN
Put plainly: Inhibition of CYP1A2 (unknown origin). In kind it is ADME.

The nature of data set [3]: Metabolic stability in human liver microsomes assessed as parent compound remaining at 0.5 uM incubated for 10 mins. It is filed as ADME. Conditions: read-out: Stability. The method in brief: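 Compound at 0.5 μM was incubated with human, mouse or cynomolgus liver microsomes for 10 min.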
For another data set, the target named is T2, Steroid 21-hydroxylase (Homo sapiens, UniProt P08686).
T2 sequence (P08686 whole entry): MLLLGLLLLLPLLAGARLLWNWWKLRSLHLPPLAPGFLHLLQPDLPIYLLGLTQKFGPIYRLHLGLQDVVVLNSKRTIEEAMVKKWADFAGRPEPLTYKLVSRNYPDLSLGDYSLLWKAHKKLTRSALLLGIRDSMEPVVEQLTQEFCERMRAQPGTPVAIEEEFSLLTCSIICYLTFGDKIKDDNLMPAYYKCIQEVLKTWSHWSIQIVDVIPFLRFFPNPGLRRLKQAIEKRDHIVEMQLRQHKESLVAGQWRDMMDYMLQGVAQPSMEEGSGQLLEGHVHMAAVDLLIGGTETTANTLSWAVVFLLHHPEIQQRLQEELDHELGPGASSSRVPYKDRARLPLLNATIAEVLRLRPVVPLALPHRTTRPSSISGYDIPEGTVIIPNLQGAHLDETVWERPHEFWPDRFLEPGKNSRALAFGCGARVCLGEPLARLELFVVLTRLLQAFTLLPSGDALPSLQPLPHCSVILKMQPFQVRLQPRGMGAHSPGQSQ
Put plainly: Inhibition of CYP21A2 in human H295R cells using hydroxy progesterone as substrate incubated for 120 mins by LC-MS method. In kind it is ADME, cell-based.

A short description of data set [4]: Inhibition of cynomolgus monkey CYP11B1 using hydroxy progesterone as substrate incubated for 120 mins by LC-MS method. Also on record: species or system Macaca fascicularis.
The nature of data set [5]: AUC in cynomolgus monkey plasma at 4 mg/kg, po after 0.25 to 45 hrs by LC-MS/MS analysis. It is filed as ADME, organism-based, Macaca fascicularis. Also on record: dose 4 mg/kg, time upper 45 hr, time lower 0.25 hr, route oral. The procedure, abridged: (§1)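 Cynomolgus monkeys were dosed orally from a solution formulation. Plasma parameters are given as mean ± standard deviation.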

The target of data set [6] is T3, Steroid 17-alpha-hydroxylase/17,20 lyase (Homo sapiens, UniProt P05093).
T3 sequence (P05093 whole entry): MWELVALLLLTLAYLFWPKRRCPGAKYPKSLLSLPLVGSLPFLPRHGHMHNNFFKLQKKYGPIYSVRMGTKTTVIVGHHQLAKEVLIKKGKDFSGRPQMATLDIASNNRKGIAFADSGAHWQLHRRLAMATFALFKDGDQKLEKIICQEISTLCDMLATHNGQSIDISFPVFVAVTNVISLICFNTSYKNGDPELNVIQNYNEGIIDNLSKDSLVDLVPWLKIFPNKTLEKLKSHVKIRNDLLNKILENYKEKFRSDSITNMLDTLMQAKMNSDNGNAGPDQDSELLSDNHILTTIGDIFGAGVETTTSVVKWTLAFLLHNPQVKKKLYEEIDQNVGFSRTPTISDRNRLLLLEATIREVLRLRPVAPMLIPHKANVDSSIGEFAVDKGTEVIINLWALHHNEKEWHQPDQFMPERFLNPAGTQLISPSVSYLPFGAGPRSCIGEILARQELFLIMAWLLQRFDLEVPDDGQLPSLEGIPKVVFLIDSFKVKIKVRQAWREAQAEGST
Put plainly: Inhibition of CYP17A1 in human adrenal microsomes using [3H]-pregnenolone as substrate incubated for 90 mins by scintillation proximity assay in presence of NADPH. Also on record: species or system Adrenal gland.

Data set [7] deals with Cynomolgus monkey. Put plainly: Effect on cortisol level in one day castrated cynomolgus monkey assessed as baseline level at 1.5 mg/kg, po bid for 24 hrs by radiometric immunoassay. The conditions noted are these: in vivo. It is filed as ADME, organism-based, Macaca fascicularis.
A short description of data set [8]: Tmax in cynomolgus monkey plasma at 4 mg/kg, po after 0.25 to 45 hrs by LC-MS/MS analysis. It is filed as ADME, organism-based, Macaca fascicularis. The method in brief:
as §1

Data set [9] is described as follows: Volume of distribution at steady state in cynomolgus monkey plasma at 2 mg/kg, iv by LC-MS/MS analysis. The conditions noted are these: read-out: Vdss. It is filed as ADME, organism-based, Macaca fascicularis. The procedure, abridged:
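Cynomolgus monkeys were dosed intravenously. Plasma parameters are given as mean ± standard deviation.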

For `Cc1ccncc1-c1cccc2c1ncn2CC(F)(F)F`, the Activity entry in the data set on Cynomolgus monkey [1] and with Cynomolgus monkey [7] was “Non-toxic” in each case. Moreover, in the data set with Cynomolgus monkey [2], the Ratio is reported as 16. In addition, the IC50 on Cytochrome P450 1A2 was 9 µM; at Steroid 21-hydroxylase, more than 7.5 µM; in data set [4], more than 7.5 µM; in data set [6], 20 nM. In addition, the remaining at 10 min, 0.5 µM in data set [3] turned out to be 90%. In addition, the area under the curve (AUC) in data set [5] came out at 12.3 µM·h. Also, in data set [8], the time to peak (Tmax) is 1.3 h. In addition, in data set [9], the Vd worked out at 4.4 L/kg.
